{
  "source": "ChEMBL document CHEMBL2390852",
  "about": "“Anti-influenza active and low toxic N-phenyl-substituted β-amidoamidines structurally related to natural antibiotic amidinomycin” (Bioorg Med Chem Lett, 2013)",
  "key": {"[1]": {"assay": "Cytotoxicity against dog MDCK cells after 48 hrs by MTT assay", "format": "cell-based, Canis lupus familiaris", "summary_of_the_method": "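MDCK cells were incubated with compound at various concentrations for 48 h. CC50 is the concentration causing 50% reduction of cell viability. Values are means of 2–4 separate experiments.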"}, "Influenza A virus [2]": {"system": "Influenza A virus", "assay": "Antiviral activity against 100 infective dose of influenza A virus A/St. Petersburg/34/72 (H3N2) infected in dog MDCK cells assessed as virus-induced cytopathic effect after 48 hrs", "format": "functional, organism-based", "summary_of_the_method": "(§1)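 MDCK cells in maintenance medium were infected with 1 infective dose or 100 doses, where 1 dose induced 50 3% cell death under standard conditions. Cells were incubated with compound at various concentrations for 48 h at 37 °C in 5% CO2. CPE was scored against cell and virus controls, and EC50 is the concentration giving 50% inhibition of CPE. Values are means of 2–4 separate experiments.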"}, "[3]": {"system": "influenza A virus A/St. Petersburg/34/72 (H3N2)", "assay": "Therapeutic index, ratio of CC50 for dog MDCK cells to EC50 for 1 infective dose of influenza A virus A/St. Petersburg/34/72 (H3N2)", "format": "cell-based", "settings": "read-out: Ratio CC50/EC50"}, "H3N2 subtype [4]": {"system": "H3N2 subtype", "assay": "Antiviral activity against Influenza A virus (A/Aichi/2/1968(H3N2))-infected in Balb/c mouse at </= 100 mg/kg, sc after 7 to 14 days", "format": "functional, organism-based", "parameters": "dose 100 mg/kg"}, "H3N2 subtype [5]": {"system": "H3N2 subtype", "assay": "Antiviral activity against Influenza A virus (A/Aichi/2/1968(H3N2))-infected in Balb/c mouse at 0.1 LD50/dose, sc for 5 times measured after 7 to 14 days", "format": "functional, organism-based", "summary_of_the_method": "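Balb/c mice of both sexes, 10 per group, were infected intranasally with mouse-adapted virus. […] Vehicle controls received the same schedule. Survivors were counted on days 7 and 14.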"}, "[6]": {"system": "influenza A virus A/St. Petersburg/34/72 (H3N2)", "assay": "Therapeutic index, ratio of CC50 for dog MDCK cells to EC50 for 100 infective dose of influenza A virus A/St. Petersburg/34/72 (H3N2", "format": "cell-based", "settings": "read-out: Ratio CC50/EC50"}, "Influenza A virus [7]": {"system": "Influenza A virus", "assay": "Antiviral activity against influenza A virus A/St. Petersburg/34/72 (H3N2) infected in dog MDCK cells using chicken erythrocytes by hemadsorption assay", "format": "functional, organism-based", "summary_of_the_method": "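Hemadsorption of chicken erythrocytes was used alongside the CPE read-out on infected MDCK cells after 48 h compound incubation at 37 °C in 5% CO2. The results of the two assays were averaged.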"}, "Influenza A virus [8]": {"system": "Influenza A virus", "assay": "Antiviral activity against 1 infective dose of influenza A virus A/St. Petersburg/34/72 (H3N2) infected in dog MDCK cells assessed as virus-induced cytopathic effect after 48 hrs", "format": "functional, organism-based", "summary_of_the_method": "as §1"}, "[9]": {"assay": "Acute toxicity in sc dosed Balb/c mouse after 5 days", "format": "organism-based", "settings": "in vivo", "summary_of_the_method": "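Male Balb/c mice, four per group, given single SC doses rising from 1000 to 4000 mg/kg in 500 mg/kg steps, in saline/DMSO 4:1 (200 µL total). LD50 was taken as the dose giving 50% mortality, with toxicity estimated in a 5 days test.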"}, "Mus musculus [10]": {"system": "Mus musculus", "assay": "Sub-acute toxicity in Balb/c mouse assessed as behavioural change at 300 mg/kg, sc administered for 6 days measured on day 10", "format": "organism-based", "parameters": "dose 300 mg/kg, route subcutaneous", "settings": "in vivo, 144 h", "summary_of_the_method": "(§2)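 Four mice, two of each sex, were given 300 mg/kg SC daily for 6 days. Behaviour and body weight were assessed at day 10.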"}, "Mus musculus [11]": {"system": "Mus musculus", "assay": "Sub-acute toxicity in Balb/c mouse assessed as change in body weight at 300 mg/kg, sc administered for 6 days measured on day 10", "format": "organism-based", "parameters": "dose 300 mg/kg, route subcutaneous", "settings": "in vivo, 144 h", "summary_of_the_method": "as §2"}, "Mus musculus [12]": {"system": "Mus musculus", "assay": "Sub-acute toxicity in Balb/c mouse assessed as survival at 1000 mg/kg, sc after 10 days", "format": "organism-based", "parameters": "dose 1000 mg/kg, route subcutaneous", "settings": "in vivo, 240 h", "summary_of_the_method": "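Four male Balb/c mice each received a single SC dose of 1000 mg/kg in saline/DMSO 4:1. Survival was followed for at least 10 days.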"}},
  "note": "Activity calls are given as the source filed them. No cut-off for these calls is given here.",
  "data": [
    {"smiles": "CCCCCCCCCCC(=O)N(CC(C)/C(=N\\c1ccccc1)Nc1ccccc1)c1ccccc1.Cl", "note": "(racemic)", "values": [
      {"measurement": "CC50 at 48 h", "setting": "[1]", "result": 936, "unit": "µM"},
      {"measurement": "EC50", "setting": "Influenza A virus [2]", "result": 7.3, "unit": "µM"},
      {"measurement": "selectivity ratio", "setting": "[3]", "result": 514},
      {"measurement": "Activity", "setting": "H3N2 subtype [4]", "result": "inactive"},
      {"measurement": "Activity", "setting": "H3N2 subtype [5]", "result": "Active"},
      {"measurement": "selectivity ratio", "setting": "[6]", "result": 128},
      {"measurement": "Activity", "setting": "Influenza A virus [7]", "result": "Active"},
      {"measurement": "EC50", "setting": "Influenza A virus [8]", "result": 1.82, "unit": "µM"},
      {"measurement": "LD50 at 120 h", "setting": "[9]", "result": 3500, "unit": "mg/kg"}
    ]},
    {"smiles": "CCCCCCCCCCCCC(=O)N(CC(C)/C(=N\\c1ccccc1)Nc1ccccc1)c1ccccc1.Cl", "note": "(racemic)", "values": [
      {"measurement": "CC50 at 48 h", "setting": "[1]", "result": 890, "unit": "µM"},
      {"measurement": "EC50", "setting": "Influenza A virus [2]", "result": 27.8, "unit": "µM"},
      {"measurement": "selectivity ratio", "setting": "[3]", "result": 128},
      {"measurement": "Activity", "setting": "H3N2 subtype [4]", "result": "inactive"},
      {"measurement": "Activity", "setting": "H3N2 subtype [5]", "result": "Active"},
      {"measurement": "selectivity ratio", "setting": "[6]", "result": 32},
      {"measurement": "EC50", "setting": "Influenza A virus [8]", "result": 6.95, "unit": "µM"},
      {"measurement": "LD50 at 120 h", "setting": "[9]", "result": 4000, "unit": "mg/kg"}
    ]},
    {"smiles": "CCCCCCCCCCCCCCCCCC(=O)N(CC(C)/C(=N\\c1ccccc1)Nc1ccccc1)c1ccccc1", "note": "(racemic)", "values": [
      {"measurement": "CC50 at 48 h", "setting": "[1]", "result": 1240, "unit": "µM"},
      {"measurement": "EC50", "setting": "Influenza A virus [2]", "result": 72, "unit": "µM"},
      {"measurement": "selectivity ratio", "setting": "[3]", "result": 80},
      {"measurement": "selectivity ratio", "setting": "[6]", "result": 17},
      {"measurement": "EC50", "setting": "Influenza A virus [8]", "result": 15.6, "unit": "µM"}
    ]},
    {"smiles": "CC(CNc1ccccc1)/C(=N\\c1ccccc1)Nc1ccccc1", "note": "(racemic)", "values": [
      {"measurement": "CC50 at 48 h", "setting": "[1]", "result": 85, "unit": "µM"},
      {"measurement": "EC50", "setting": "Influenza A virus [2]", "result": "≥ 200", "unit": "µM"},
      {"measurement": "EC50", "setting": "Influenza A virus [8]", "result": "≥ 200", "unit": "µM"}
    ]},
    {"smiles": "CC(CN(C(=O)c1ccccc1)c1ccccc1)/C(=N\\c1ccccc1)Nc1ccccc1", "note": "(racemic)", "values": [
      {"measurement": "CC50 at 48 h", "setting": "[1]", "result": 286, "unit": "µM"},
      {"measurement": "EC50", "setting": "Influenza A virus [2]", "result": "≥ 200", "unit": "µM"},
      {"measurement": "selectivity ratio", "setting": "[3]", "result": "< 2.85"},
      {"measurement": "EC50", "setting": "Influenza A virus [8]", "result": "> 100", "unit": "µM"}
    ]},
    {"smiles": "CC(=O)N(CC(C)/C(=N\\c1ccccc1)Nc1ccccc1)c1ccccc1", "note": "(racemic)", "values": [
      {"measurement": "CC50 at 48 h", "setting": "[1]", "result": 153, "unit": "µM"},
      {"measurement": "EC50", "setting": "Influenza A virus [2]", "result": "≥ 200", "unit": "µM"},
      {"measurement": "selectivity ratio", "setting": "[3]", "result": 2.25},
      {"measurement": "EC50", "setting": "Influenza A virus [8]", "result": 68, "unit": "µM"}
    ]},
    {"smiles": "CCCC(=O)N(CC(C)/C(=N\\c1ccccc1)Nc1ccccc1)c1ccccc1", "note": "(racemic)", "values": [
      {"measurement": "CC50 at 48 h", "setting": "[1]", "result": 216, "unit": "µM"},
      {"measurement": "EC50", "setting": "Influenza A virus [2]", "result": 98, "unit": "µM"},
      {"measurement": "selectivity ratio", "setting": "[3]", "result": 9},
      {"measurement": "selectivity ratio", "setting": "[6]", "result": 2.2},
      {"measurement": "EC50", "setting": "Influenza A virus [8]", "result": 24, "unit": "µM"}
    ]},
    {"smiles": "CCCCCCCCC(=O)N(CC(C)/C(=N\\c1ccccc1)Nc1ccccc1)c1ccccc1.Cl", "note": "(racemic)", "values": [
      {"measurement": "CC50 at 48 h", "setting": "[1]", "result": 247, "unit": "µM"},
      {"measurement": "EC50", "setting": "Influenza A virus [2]", "result": 1.98, "unit": "µM"},
      {"measurement": "selectivity ratio", "setting": "[3]", "result": 260},
      {"measurement": "Activity", "setting": "H3N2 subtype [4]", "result": "inactive"},
      {"measurement": "Activity", "setting": "Mus musculus [10]", "result": "Non-toxic"},
      {"measurement": "Activity", "setting": "H3N2 subtype [5]", "result": "Active"},
      {"measurement": "Activity", "setting": "Mus musculus [11]", "result": "Non-toxic"},
      {"measurement": "selectivity ratio", "setting": "[6]", "result": 125},
      {"measurement": "Activity", "setting": "Influenza A virus [7]", "result": "Active"},
      {"measurement": "EC50", "setting": "Influenza A virus [8]", "result": 0.95, "unit": "µM"},
      {"measurement": "Activity", "setting": "Mus musculus [12]", "result": "Non-toxic"},
      {"measurement": "LD50 at 120 h", "setting": "[9]", "result": 3000, "unit": "mg/kg"}
    ]},
    {"smiles": "N=C(N)CCNC(=O)[C@@H]1CC[C@H](N)C1", "note": "[(1R,3S)-AMIDINOMYCIN]", "values": [
      {"measurement": "LD50 at 120 h", "setting": "[9]", "result": 10, "unit": "mg/kg"}
    ]},
    {"smiles": "CC(N)C12CC3CC(CC(C3)C1)C2", "note": "(stereo not drawn) [RIMANTADINE]", "values": [
      {"measurement": "CC50 at 48 h", "setting": "[1]", "result": 1400, "unit": "µM"},
      {"measurement": "EC50", "setting": "Influenza A virus [2]", "result": 43.5, "unit": "µM"},
      {"measurement": "selectivity ratio", "setting": "[3]", "result": 256},
      {"measurement": "Activity", "setting": "H3N2 subtype [4]", "result": "Active"},
      {"measurement": "selectivity ratio", "setting": "[6]", "result": 32},
      {"measurement": "EC50", "setting": "Influenza A virus [8]", "result": 5.45, "unit": "µM"},
      {"measurement": "LD50 at 120 h", "setting": "[9]", "result": 175, "unit": "mg/kg"}
    ]}
  ]
}
